Reference: ChEMBL document CHEMBL4813921, “Optimization of WZ4003 as NUAK inhibitors against human colorectal cancer” (Eur J Med Chem, 2021)
Calls of active or inactive are those of the source. The calls are words filed in the database; no cut-off is given here.

Legend:
[1] = biological target: T1, NUAK family SNF1-like kinase 2 (Homo sapiens) (UniProt Q9H093); assay: Inhibition of NUAK2 (unknown origin) at 10 uM using CHKtide as substrate in presence of ATP measured after 60 mins by ADP-Glo assay
T1 sequence (whole entry): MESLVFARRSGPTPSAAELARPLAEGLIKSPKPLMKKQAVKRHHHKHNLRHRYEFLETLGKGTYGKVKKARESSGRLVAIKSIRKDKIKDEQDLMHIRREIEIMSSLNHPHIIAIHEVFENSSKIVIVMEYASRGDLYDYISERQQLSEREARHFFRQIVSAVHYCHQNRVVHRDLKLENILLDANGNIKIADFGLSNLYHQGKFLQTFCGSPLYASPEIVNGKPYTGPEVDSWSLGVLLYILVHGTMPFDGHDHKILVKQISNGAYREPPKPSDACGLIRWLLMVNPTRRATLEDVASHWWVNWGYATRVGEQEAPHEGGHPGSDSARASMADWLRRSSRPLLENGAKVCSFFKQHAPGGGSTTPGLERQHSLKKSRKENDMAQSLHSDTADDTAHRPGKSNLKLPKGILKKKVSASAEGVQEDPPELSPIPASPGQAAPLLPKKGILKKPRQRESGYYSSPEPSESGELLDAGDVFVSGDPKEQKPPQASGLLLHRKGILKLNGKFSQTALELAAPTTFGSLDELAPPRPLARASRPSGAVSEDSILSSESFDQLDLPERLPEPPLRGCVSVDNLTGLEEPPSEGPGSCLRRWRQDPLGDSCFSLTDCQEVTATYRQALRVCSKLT

[2] = system: SW480; assay: Inhibition of colony formation in human SW480 cells measured after 14 days by crystal violet staining based microcopic analysis; type: functional, cell-based; details: dose 0.5-2 µM, time 14.0 day
Procedure, shortened: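 Clonogenic assay with 14-day exposure to a range of compound concentrations; colonies stained with crystal violet and imaged by microscopy; compared with untreated cells.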

[3] = system: HCT-116; assay: Antiproliferative activity against human HCT-116 cells at 2.5 to 10 uM measured after 48 hrs by EdU staining based assay; type: functional, cell-based; details: dose 2.5-10 µM
Procedure, shortened: (§1)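 Cells exposed to a range of compound concentrations for 48 h, then EdU click-chemistry staining with DAPI counterstain. Confocal high-content imaging; DAPI-positive nuclei counted as total and EdU-positive as proliferating.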

[4] = system: SW480; assay: Antiproliferative activity against human SW480 cells at 2.5 to 10 uM measured after 48 hrs by EdU staining based assay; type: functional, cell-based; details: dose 2.5-10 µM; procedure, shortened: as §1
[5] = system: U2OS; assay: Induction of cell cycle arrest in human U2OS cells assessed as reduction in accumulation at G1 phase at 10 uM measured after 48 hrs by PI/RNaseA staining based flow cytometry assay; type: functional
[6] = system: HCT-116; assay: Induction of cell cycle arrest in human HCT-116 cells assessed as reduction in accumulation at G1 phase at 10 uM measured after 48 hrs by PI/RNaseA staining based flow cytometry assay; type: functional
[7] = system: SW480; assay: Induction of cell cycle arrest in human SW480 cells assessed as reduction in accumulation at G1 phase at 10 uM measured after 48 hrs by PI/RNaseaA staining based flow cytometry assay; type: functional
[8] = system: SW480; assay: Induction of cell cycle arrest in human SW480 cells assessed as reduction in accumulation at S phase at 10 uM measured after 48 hrs by PI/RNaseA staining based flow cytometry assay; type: functional
[9] = system: U2OS; assay: Induction of ROS generation in human U2OS cells at 10 uM measured after 48 hrs by DCFH-DA staining based flow cytometry method; type: functional, cell-based
Procedure, shortened: (§2)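 Cells treated at 10 μM for 48 h, ROS measured by flow cytometry. Fluorescence intensity expressed relative to vehicle-treated controls; mean ± SEM from 3 independent experiments.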

[10] = system: HCT-116; assay: Induction of ROS generation in human HCT-116 cells at 10 uM measured after 48 hrs by DCFH-DA staining based flow cytometry method; type: functional, cell-based; procedure, shortened: as §2
[11] = system: SW480; assay: Induction of ROS generation in human SW480 cells at 10 uM measured after 48 hrs by DCFH-DA staining based flow cytometry method; type: functional, cell-based; procedure, shortened: as §2
[12] = system: U2OS; assay: Induction of apoptosis in human U2OS cells assessed as late apoptotic cells at 10 uM measured after 48 hrs by Annexin V-FITC/PI staining based flow cytometry method (reference value: 1.3%); type: functional
[13] = system: U2OS; assay: Induction of apoptosis in human U2OS cells assessed as necrotic cells at 10 uM measured after 48 hrs by Annexin V-FITC/PI staining based flow cytometry method (reference value: 0.4%); type: functional
[14] = system: HCT-116; assay: Induction of apoptosis in human HCT-116 cells assessed as viable cells at 10 uM measured after 48 hrs by Annexin V-FITC/PI staining based flow cytometry method (reference value: 95.4%); type: functional; details: read-out: Activity
[15] = system: HCT-116; assay: Induction of apoptosis in human HCT-116 cells assessed as early apoptotic cells at 10 uM measured after 48 hrs by Annexin V-FITC/PI staining based flow cytometry method (reference value: 0.8%); type: functional
[16] = system: HCT-116; assay: Induction of apoptosis in human HCT-116 cells assessed as necrotic cells at 10 uM measured after 48 hrs by Annexin V-FITC/PI staining based flow cytometry method (reference value: 2.2%); type: functional
[17] = system: SW480; assay: Induction of apoptosis in human SW480 cells assessed as viable cells at 10 uM measured after 48 hrs by Annexin V-FITC/PI staining based flow cytometry method (reference value: 93.2%); type: functional; details: read-out: Activity
[18] = system: SW480; assay: Induction of apoptosis in human SW480 cells assessed as late apoptotic cells at 10 uM measured after 48 hrs by Annexin V-FITC/PI staining based flow cytometry method (reference value: 2.8%); type: functional
[19] = system: SW480; assay: Induction of apoptosis in human SW480 cells assessed as necrotic cells at 10 uM measured after 48 hrs by Annexin V-FITC/PI staining based flow cytometry method (reference value: 1.4%); type: functional
[20] = Toxicity against BALB/c-nu/nu mouse xenografted with human SW480 cells assessed as body weight at 10 to 20 mg/kg, ip administered every 2 days for 18 days; type: organism-based; details: in vivo, 432 h, dose 10-20 mg/kg, time 18 day
Procedure, shortened: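 SW480 xenografts in nude mice, randomized at 100 mm3 tumour volume into four groups of six. Dosed ip at 10 or 20 mg/kg every two days for 18 days, with vehicle group. Tumour volume and body weight recorded every two days; tumours weighed at end; means ± SD (n = 6).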

[21] = Toxicity against BALB/c-nu/nu mouse xenografted with human SW480 cells assessed as morphological changes in heart at 10 to 20 mg/kg, ip administered every 2 days for 18 days by H and E staining based analysis; type: organism-based; details: in vivo, 432 h, dose 10-20 mg/kg, time 18 day
Procedure, shortened: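 After 18 days of ip dosing every two days in SW480-xenografted nude mice, heart, liver, spleen, lung and kidney harvested, sectioned, HE-stained, examined at ×400.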

[22] = system: SW480; assay: Antitumour activity against human SW480 cells xenografted in Balb/c-nu/nu mouse assessed as reduction in Ki67 expression in tumor at 20 mg/kg, ip administered every 2 days for 18 days by immunohistochemical assay; type: functional, organism-based; details: time 18.0 day
Procedure, shortened: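 SW480 xenografts in nude mice (n = 6 per group) treated ip every two days for 18 days. Excised tumours sectioned for HE and Ki67 staining, examined at ×400.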

inhibition [1]: 82.5%
SMILES: CCC(=O)Nc1cccc(Oc2nc(Nc3ccc(N4CCN(C)CC4)cc3)ncc2Cl)c1
inhibition [2]: Dose-Dependent Effect | Activity [3]: Active | Activity [4]: Active | Activity [5]: Active | Activity [6]: Active | Activity [7]: Active | Activity [8]: Active | Activity [9]: Active | Activity [10]: Active | Activity [11]: Active | Activity [12]: 4.8% | Activity [13]: 0.6% | viability at 10 µM [14]: 46% | Activity [15]: 3.9% | Activity [16]: 4.1% | viability at 10 µM [17]: 69.8% | Activity [18]: 10.8% | Activity [19]: 3.3% | Activity [20]: Non-Toxic | Activity [21]: Non-Toxic | Activity [22]: Active
